Usually AUC(0-t) stands for the area under the concentration-time curve up to a stated or last time point. What is called pEC50 is −log10 of the EC50, conventionally taken in molar units. The term Cmax denotes the peak of the concentration-time curve. Usually half-life stands for how long it takes for the measured level to halve. A word on the Tmax: it is the time from dosing to the highest level. The term bioavailability denotes the share of a dose that reaches the circulation, judged against a reference dose that is usually intravenous. One may read the clearance as a measure of how efficiently the substance is removed, as volume per time.

Results on one molecule are retold here after ChEMBL document CHEMBL4613269, “2-((4-Arylpiperazin-1-yl)methyl)benzonitrile Derivatives as Orally Available Inhibitors of Hepatitis C Virus with a Novel Mechanism of Action” (J Med Chem, 2020).

pEC50: −log10 of the molar value. The source made the active and inactive calls. No cut-off for these calls is given here. A value given as a limit tells only on which side of the number the result lay.

Data set [1] deals with Hepatitis C virus. Nature of the data set: Antiviral activity against HCV GS4.3 infected in human Huh7.5 cells assessed as reduction in viral NS3 protein levels at 0.2 to 5 uM incubated for 72 hrs by Western blot assay. The class given is functional, organism-based. Particulars: Hepacivirus hominis. In general terms: Immunoblotting shows a protein as a band on a membrane.

Data set [2] is described as follows: AUC (0 to 72 hrs) in beagle dog at 5 mg/kg, iv measured after 0.08 to 72 hrs post dose by LC-MS/MS analysis. On the set-up: time < 72 hr, dose 5 mg/kg, route intravenous. The class given is ADME, organism-based, Canis lupus familiaris. Particulars: in vivo. The method, boiled down: (§1)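 Single dose to fasted (12 h) animals: oral gavage 15 mg/kg as suspension in 0.5% CMC-Na, or iv 5 mg/kg dissolved in citric acid buffer pH 5.0 with 2.5% DMSO. Jugular vein blood on heparin at 0.08 (iv only) to 72 h. Plasma assayed by LC-MS/MS; parameters from noncompartmental analysis.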

Data set [3] in a line: Toxicity in Kunming mouse assessed as effect on blood urea nitrogen level at 250 to 1000 mg/kg dosed via single oral gavage and measured on day 7 post treatment. In kind it is organism-based. Particulars: in vivo. The method, boiled down: (§2)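 Kunming mice, 4 groups of n = 6 (3 male, 3 female). Fasted from 12 h before to 1 h after dosing. Single oral gavage of 250, 500 or 1000 mg/kg suspended in 0.5% CMC-Na, or vehicle alone. Followed for 7 days: survival, body weight before and at day 7. Day-7 blood taken for AST, ALT, urea nitrogen and creatinine.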

For data set [4], the system named is Hepatitis C virus. Nature of the data set: Synergistic antiviral activity against HCV infected in human Huh7.5 cells assessed as reduction in HCV core protein level by measuring (q) value at 0.1 uM in presence of 0.025 uM simeprevir incubated for 72 hrs by Western blot assay based Webb method relative to control. In kind it is functional, Hepacivirus hominis. Put shortly: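 Huh7.5 cells in 6-well plates were infected with HCV in the presence of 0.1 μM test compound combined with simeprevir 0.025 μM, sofosbuvir 0.1 μM or daclatasvir 0.016 nM. Western blot at 72 h gave HCV core protein relative to actin, normalized to control. q calculated by Webb's method (q<1 antagonism, =1 addition, >1 synergy); over 3 independent experiments.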

Data set [5] can be described thus: Apparent Volume of distribution in Sprague-Dawley rat at 15 mg/kg, po measured after 0.08 to 72 hrs post dose by LC-MS/MS analysis. The class given is ADME, organism-based. The following applies: in vivo. The method, boiled down:
as §1

Data set [6] can be described thus: Apparent Volume of distribution in beagle dog at 15 mg/kg, po measured after 0.08 to 72 hrs post dose by LC-MS/MS analysis. In kind it is ADME, organism-based, Canis lupus familiaris. The following applies: in vivo. Put shortly:
as §1

Data set [7] is described as follows: Selectivity index, ratio of CC50 for cytotoxicity in human Huh7.5 cells assessed as reduction in cell viability incubated for 96 hrs by MTT assay to EC50 antiviral activity against HCV J6/JFH/JC1 infected in human Huh7.5 cells assessed as reduction in viral RNA levels incubated for 72 hrs by qRT-PCR analysis. The following applies: read-out: Ratio CC50/EC50. In kind it is toxicity, cell-based. The method, boiled down:
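Selectivity index = CC50/EC50. CC50: Huh7.5 cells seeded at 3×10^4/cm², medium with compound added at 24 h, MTT read at 96 h. EC50: HCVcc-infected Huh7.5 cells treated for 72 h, HCV RNA by qRT-PCR normalised to GAPDH. Serial 1:5 dilutions in eight steps, Reed & Muench calculation, means ± SD of three independent experiments.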
(In general: Tetrazolium assays rely on reduction of a dye to a coloured formazan, in cell work by metabolically active cells.)

Data set [8] is described as follows: Selectivity index, ratio of CC50 for cytotoxicity in African green monkey Vero cells to EC50 for Antiviral activity against Coxsackievirus B3 infected in Vero cells. The class given is toxicity, cell-based. The following applies: read-out: Ratio CC50/EC50.
The subject of data set [9] is Hepatitis C virus. As to the kind of experiment: Induction of HCV GS4.3 viral particles inactivation infected in human Huh7.5 cells assessed as reduction in viral protein levels at 1 uM pre-incubated with virus for 2 hrs before viral infection and measured after 72 hrs by Western blot assay. The class given is functional, organism-based. Particulars: Hepacivirus hominis. Put shortly: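 Huh7.5 cells inoculated with HCV stock pre-treated 2 h with 1.0 μM compound, then diluted 20-fold (final 0.05 μM). Control stocks were treated with 0.05 μM or 1.0 μM. Intracellular proteins were extracted and analysed by western blot at 72 h, with HCV Core/actin ratio normalized to control.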

The next data set concerns Influenza A virus. Nature of the data set: Antiviral activity against influenza A virus H3N2/95-359 infected in MDCK cells assessed as reduction in virus-induced cytopathic effect incubated for 48 hrs by Reed-Muench method. In kind it is functional, organism-based. Particulars: H3N2/95-359, MDCK. Background: Damage to the host cells serves as the signal in cytopathic effect assays.

Data set [10] in a line: Cmax in beagle dog at 15 mg/kg, po measured after 0.08 to 72 hrs post dose by LC-MS/MS analysis. In kind it is ADME, organism-based, Canis lupus familiaris. More on the design: dose 15 mg/kg, route oral. Particulars: in vivo. The method, boiled down: as §1
Data set [11] can be described thus: Cmax in Sprague-Dawley rat at 5 mg/kg, iv measured after 0.08 to 72 hrs post dose by LC-MS/MS analysis. The class given is ADME, organism-based. More on the design: dose 5 mg/kg, route intravenous. Particulars: in vivo. Put shortly:
as §1

Data set [12] in a line: Half life in beagle dog at 15 mg/kg, po measured after 0.08 to 72 hrs post dose by LC-MS/MS analysis. The class given is ADME, organism-based, Canis lupus familiaris. Particulars: in vivo. The method, boiled down:
as §1

Data set [13] in a line: AUC (0 to 72 hrs) in Sprague-Dawley rat at 5 mg/kg, iv measured after 0.08 to 72 hrs post dose by LC-MS/MS analysis. On the set-up: time < 72 hr, dose 5 mg/kg, route intravenous. The class given is ADME, organism-based. Particulars: in vivo. Put shortly:
as §1

In data set [14] the test system is Hepatitis C virus. As to the kind of experiment: Antiviral activity against HCV GS4.3 infected in human Huh7.5 cells assessed as […] at 0.008 to 1 uM pre-incubated with drug for 2 hrs before viral infection and measured after 72 hrs by Western blot assay. The class given is functional, organism-based. The following applies: Hepacivirus hominis.
Data set [15] is described as follows: Tmax in Sprague-Dawley rat at 15 mg/kg, po measured after 0.08 to 72 hrs post dose by LC-MS/MS analysis. The class given is ADME, organism-based. The following applies: in vivo.
A short description of data set [16]: Bioavailability in Sprague-Dawley rat at 5 mg/kg, iv measured after 0.08 to 72 hrs post dose by LC-MS/MS analysis. In kind it is ADME, organism-based. Particulars: in vivo. The method, boiled down:
as §1

Data set [17] concerns Hepatitis C virus. As to the kind of experiment: Antiviral activity against HCV GS4.3 infected in human Huh7.5 cells assessed as reduction in viral NS3 protein levels at 0.1 to 5 uM incubated for 14 days by Western blot assay. In kind it is functional, organism-based. Particulars: Hepacivirus hominis.
Data set [18] is described as follows: Drug level in beagle dog at 5 mg/kg, iv measured after 24 hrs post dose by LC-MS/MS analysis. The class given is ADME, organism-based, Canis lupus familiaris. The following applies: in vivo, read-out: Drug uptake. The method, boiled down:
as §1

A short description of data set [19]: Clearance in beagle dog at 5 mg/kg, iv measured after 0.08 to 72 hrs post dose by LC-MS/MS analysis. In kind it is ADME, organism-based, Canis lupus familiaris. Particulars: in vivo. The method, boiled down:
as §1

Data set [20] in a line: Toxicity in Kunming mouse assessed as effect on body weight at 250 to 1000 mg/kg dosed via single oral gavage and measured on day 7 post treatment. The class given is organism-based. The following applies: in vivo. Put shortly:
as §2

A short description of data set [21]: Apparent Volume of distribution in Sprague-Dawley rat at 5 mg/kg, iv measured after 0.08 to 72 hrs post dose by LC-MS/MS analysis. Particulars: in vivo, read-out: Vz. In kind it is ADME, organism-based. Put shortly:
as §1

Data set [22] relates to Hepatitis C virus. Nature of the data set: Antiviral activity against HCV GS4.3 infected in human Huh7.5 cells assessed as reduction in viral replication at 1 uM simultaneously treated with viral infection for 15 mins to 2 hrs and measured after 72 hrs by In-Cell Western assay. Particulars: Hepacivirus hominis. In kind it is functional, organism-based. Put shortly:
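Huh7.5 cells infected with HCV while incubated with compound, either for 4 h across a concentration series or at 1.0 µM for varied times down to 15 min. Supernatant then replaced with fresh medium. Intracellular Core protein measured by In-Cell Western at 72 h.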

A short description of data set [23]: AUC (0 to 72 hrs) in beagle dog at 15 mg/kg, po measured after 0.08 to 72 hrs post dose by LC-MS/MS analysis. Particulars: in vivo. More on the design: time < 72 hr, dose 15 mg/kg, route oral. In kind it is ADME, organism-based, Canis lupus familiaris. The method, boiled down: as §1

Regarding `CN(C)CCN(C)c1ccc(C#N)c(CN2CCN(c3ccc(Cl)cc3)CC2)c1`, the result in the data set on Hepatitis C virus [1], in the data set with Hepatitis C virus [9], with Hepatitis C virus [14] and with Hepatitis C virus [17] was inactive. Besides, the AUC(0-t) at 72 h worked out at 1070 ng·h/mL in data set [2], 5420 ng·h/mL in data set [13] and 1280 ng·h/mL in data set [23]. Besides, the Activity result in data set [3] and in data set [20] was “Non-Toxic” in each case. Further, the Ratio with Hepatitis C virus [4] is reported as 1.05. For the same molecule, the results for the Vz in data set [5] and in [6] were 34.83407 L/kg and 238.11697 L/kg, respectively. The results for the selectivity ratio in data set [7] and in data set [8] were 671 and 3, respectively. In addition, the pEC50 in the data set with Influenza A virus is below 5.61. In addition, the Cmax was determined as 94.5 ng/mL in [10] and 617 ng/mL in data set [11]. Besides, the half-life in [12] was 12.7 h. In addition, in data set [15], the Tmax was 3.08 h. This molecule registered a bioavailability in data set [16] of 59%. Also, the concentration at 24 h in data set [18] was 6.16 ng/mL. In data set [19], this molecule showed a clearance of 79.2 mL/min/kg. Moreover, the Vd in data set [21] was 20.1 L/kg. Also, in the data set with Hepatitis C virus [22], the outcome was Active.
